Measurements reported in the M2OR odorant receptor database.

Assays:
Conditions in all cases: stereoisomer not certain
[1] = molecular target: T1, UniProt Q8VF52
T1 sequence (whole entry): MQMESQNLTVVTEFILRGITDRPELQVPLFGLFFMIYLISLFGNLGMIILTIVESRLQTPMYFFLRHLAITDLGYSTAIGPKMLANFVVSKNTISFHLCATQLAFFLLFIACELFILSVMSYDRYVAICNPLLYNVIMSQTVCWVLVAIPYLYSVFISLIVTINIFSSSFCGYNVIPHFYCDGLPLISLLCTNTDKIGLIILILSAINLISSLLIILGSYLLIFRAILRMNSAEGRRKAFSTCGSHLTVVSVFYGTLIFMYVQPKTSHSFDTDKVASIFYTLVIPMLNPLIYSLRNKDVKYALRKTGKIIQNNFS
Method in brief: (§1)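 Each entry records the cell line, G-protein, co-transfected protein and tags used. Methods varied with the source, often transient luciferase assays in mammalian cell lines. A receptor–molecule pair is called responsive (active) if the original authors judged its signal statistically different from baseline and non-responsive (inactive) otherwise.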

[2] = molecular target: T2, UniProt Q8VFG6
T2 sequence (whole entry): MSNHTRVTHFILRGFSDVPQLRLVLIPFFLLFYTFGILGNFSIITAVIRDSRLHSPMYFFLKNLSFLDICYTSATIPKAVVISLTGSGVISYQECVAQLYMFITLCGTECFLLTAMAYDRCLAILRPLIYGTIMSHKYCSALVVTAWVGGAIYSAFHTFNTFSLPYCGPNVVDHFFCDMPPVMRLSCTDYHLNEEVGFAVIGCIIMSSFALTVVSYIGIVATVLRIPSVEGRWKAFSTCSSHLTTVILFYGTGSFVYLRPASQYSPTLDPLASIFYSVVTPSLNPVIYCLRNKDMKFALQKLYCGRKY
Method in brief: as §1

[3] = molecular target: T3, UniProt Q8VFZ6
T3 sequence (whole entry): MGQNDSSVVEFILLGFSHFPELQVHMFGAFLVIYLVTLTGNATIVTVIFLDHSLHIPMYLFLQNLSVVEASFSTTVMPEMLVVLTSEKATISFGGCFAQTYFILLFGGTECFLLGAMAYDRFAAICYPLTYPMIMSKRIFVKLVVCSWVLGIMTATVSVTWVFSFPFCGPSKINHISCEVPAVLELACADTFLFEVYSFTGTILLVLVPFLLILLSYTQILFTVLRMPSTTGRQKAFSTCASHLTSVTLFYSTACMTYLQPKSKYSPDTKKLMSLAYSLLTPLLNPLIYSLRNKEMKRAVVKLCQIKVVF
Method in brief: as §1

[4] = molecular target: T4, UniProt Q8VG01
T4 sequence (whole entry): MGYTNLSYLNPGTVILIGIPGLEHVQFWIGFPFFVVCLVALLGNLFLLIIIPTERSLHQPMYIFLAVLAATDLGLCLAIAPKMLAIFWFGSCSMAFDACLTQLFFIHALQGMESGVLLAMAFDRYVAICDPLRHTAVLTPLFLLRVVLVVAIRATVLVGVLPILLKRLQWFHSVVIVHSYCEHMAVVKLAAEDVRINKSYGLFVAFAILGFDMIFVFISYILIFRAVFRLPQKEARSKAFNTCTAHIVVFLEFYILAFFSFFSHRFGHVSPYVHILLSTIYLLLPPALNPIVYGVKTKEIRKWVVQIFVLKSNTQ
Method in brief: as §1

[5] = molecular target: T5, UniProt Q8VG22
T5 sequence (whole entry): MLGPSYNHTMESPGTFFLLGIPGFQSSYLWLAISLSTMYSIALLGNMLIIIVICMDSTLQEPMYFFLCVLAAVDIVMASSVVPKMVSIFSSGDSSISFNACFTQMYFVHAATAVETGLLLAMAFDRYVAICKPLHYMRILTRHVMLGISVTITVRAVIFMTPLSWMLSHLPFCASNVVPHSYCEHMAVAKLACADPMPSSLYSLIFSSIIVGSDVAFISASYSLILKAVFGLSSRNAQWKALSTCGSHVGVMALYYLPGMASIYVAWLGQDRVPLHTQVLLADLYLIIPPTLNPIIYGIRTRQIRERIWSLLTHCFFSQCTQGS
Method in brief: as §1

[6] = molecular target: T6, UniProt Q8VG49
T6 sequence (whole entry): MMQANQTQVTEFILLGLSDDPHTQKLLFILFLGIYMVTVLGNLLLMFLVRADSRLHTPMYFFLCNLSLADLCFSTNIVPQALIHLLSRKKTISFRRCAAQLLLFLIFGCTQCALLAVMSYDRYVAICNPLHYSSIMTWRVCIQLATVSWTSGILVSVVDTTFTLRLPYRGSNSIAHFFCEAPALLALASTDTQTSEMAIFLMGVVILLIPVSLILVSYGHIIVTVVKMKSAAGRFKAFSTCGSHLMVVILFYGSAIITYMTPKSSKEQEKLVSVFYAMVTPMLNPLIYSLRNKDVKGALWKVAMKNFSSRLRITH
Method in brief: as §1

[7] = molecular target: T7, UniProt Q8VG77
T7 sequence (whole entry): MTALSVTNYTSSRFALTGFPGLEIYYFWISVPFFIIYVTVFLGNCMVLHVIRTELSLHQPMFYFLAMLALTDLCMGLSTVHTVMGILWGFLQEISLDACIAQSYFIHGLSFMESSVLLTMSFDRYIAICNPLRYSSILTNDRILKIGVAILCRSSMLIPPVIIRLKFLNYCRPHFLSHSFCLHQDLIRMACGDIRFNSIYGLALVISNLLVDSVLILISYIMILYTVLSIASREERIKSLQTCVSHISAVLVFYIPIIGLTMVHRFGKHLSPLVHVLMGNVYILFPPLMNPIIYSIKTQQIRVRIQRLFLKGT
Method in brief: as §1

[8] = molecular target: T8, UniProt Q8VG96
T8 sequence (whole entry): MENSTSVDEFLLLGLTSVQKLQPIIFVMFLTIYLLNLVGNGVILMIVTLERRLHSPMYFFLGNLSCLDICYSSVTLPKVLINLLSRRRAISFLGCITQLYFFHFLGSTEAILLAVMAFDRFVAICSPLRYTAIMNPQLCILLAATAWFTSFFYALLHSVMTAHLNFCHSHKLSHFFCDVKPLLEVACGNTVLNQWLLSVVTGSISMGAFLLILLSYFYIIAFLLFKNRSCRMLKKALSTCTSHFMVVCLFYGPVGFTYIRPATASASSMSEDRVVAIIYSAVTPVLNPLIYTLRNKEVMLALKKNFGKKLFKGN
Method in brief: as §1

[9] = molecular target: T9, UniProt Q8VGC6
T9 sequence (whole entry): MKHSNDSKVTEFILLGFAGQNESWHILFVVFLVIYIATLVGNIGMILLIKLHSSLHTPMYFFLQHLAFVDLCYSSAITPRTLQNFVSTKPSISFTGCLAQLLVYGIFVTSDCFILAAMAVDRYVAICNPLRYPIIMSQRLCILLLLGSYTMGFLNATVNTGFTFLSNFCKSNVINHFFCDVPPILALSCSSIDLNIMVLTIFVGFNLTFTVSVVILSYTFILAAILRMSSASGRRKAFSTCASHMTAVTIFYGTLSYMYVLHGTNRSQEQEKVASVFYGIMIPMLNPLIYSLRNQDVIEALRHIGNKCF
Method in brief: as §1

[10] = molecular target: T10, UniProt Q8VGD7
T10 sequence (whole entry): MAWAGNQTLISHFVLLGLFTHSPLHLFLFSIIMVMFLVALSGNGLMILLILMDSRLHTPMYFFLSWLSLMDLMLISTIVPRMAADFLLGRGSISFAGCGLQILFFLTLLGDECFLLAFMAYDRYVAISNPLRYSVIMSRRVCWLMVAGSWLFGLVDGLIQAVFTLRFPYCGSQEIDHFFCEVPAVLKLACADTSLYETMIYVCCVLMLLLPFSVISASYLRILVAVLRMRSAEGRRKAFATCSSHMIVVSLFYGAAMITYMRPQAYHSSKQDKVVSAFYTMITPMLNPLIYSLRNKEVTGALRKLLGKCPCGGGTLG
Method in brief: as §1

[11] = molecular target: T11, UniProt Q8VGH1
T11 sequence (whole entry): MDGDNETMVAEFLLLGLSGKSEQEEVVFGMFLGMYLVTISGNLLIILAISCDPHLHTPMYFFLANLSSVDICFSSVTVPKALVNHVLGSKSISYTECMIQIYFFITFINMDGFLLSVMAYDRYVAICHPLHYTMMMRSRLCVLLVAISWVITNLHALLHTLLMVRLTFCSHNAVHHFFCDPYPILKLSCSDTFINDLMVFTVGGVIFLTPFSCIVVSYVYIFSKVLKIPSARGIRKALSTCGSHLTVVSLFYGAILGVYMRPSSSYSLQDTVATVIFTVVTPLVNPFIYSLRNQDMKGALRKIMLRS
Method in brief: as §1

[12] = molecular target: T12, UniProt Q8VGJ1
T12 sequence (whole entry): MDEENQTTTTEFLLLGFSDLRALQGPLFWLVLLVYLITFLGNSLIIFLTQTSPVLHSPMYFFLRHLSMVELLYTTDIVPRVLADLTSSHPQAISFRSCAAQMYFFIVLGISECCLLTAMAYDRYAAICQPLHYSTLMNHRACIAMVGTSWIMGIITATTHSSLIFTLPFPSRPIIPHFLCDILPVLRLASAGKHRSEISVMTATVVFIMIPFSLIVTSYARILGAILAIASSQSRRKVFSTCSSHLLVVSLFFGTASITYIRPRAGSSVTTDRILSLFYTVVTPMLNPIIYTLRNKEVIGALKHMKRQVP
Method in brief: as §1

Measured: odorant receptor agonist call

C=CCc1ccccc1
inactive: all assays above
